Test results: ChEMBL document CHEMBL3044956, “Nematicidal and antifungal activities of annonaceous acetogenins from Annona squamosa against various plant pathogens” (J Agric Food Chem, 2011)
In brackets after ≈: the same amount, converted by molar mass.

Key:
Format in all cases: functional
[1] = tested on: Bursaphelenchus xylophilus; experiment: Nematicidal activity against second juvenile stage (J2) of Bursaphelenchus xylophilus assessed as mortality at >0.33 ug/ml after 2 days by microtiter plate assay method (Beneficial crop Pine)
Method in brief: (§1)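 Pine wood nematodes reared on B. cinerea mycelia on PDA for 7 days at 28 °C. J2s collected in 0.01% Triton X-100 water and tested in microtiter plates. Compounds in DMSO or MeOH, solvent ≤1%; solvent-only controls. Concentrations 0.004–1 μg/mL. Mortality Abbott-corrected; LC50 by probit. Two runs, three replicates each.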

[2] = tested on: Bursaphelenchus xylophilus; experiment: Nematicidal activity against second juvenile stage (J2) of Bursaphelenchus xylophilus assessed as mortality after 2 days by microtiter plate assay method (Beneficial crop Pine); settings: 48 h; method in brief: as §1
Pyricularia oryzae [3] = experiment: In vivo antifungal activity against Magnaporthe oryzae infected rice seedlings assessed as control of rice blast disease development at 1 ug/ml treated 1 day before spore inoculation measured 3-7 days after inoculation
Method in brief: (§2)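 Potted seedlings sprayed to runoff with material dissolved in MeOH and diluted in 0.025% Tween 20 (5% MeOH); controls got the Tween/MeOH solution alone. Inoculated with spores or mycelial suspension 1 day later. Infected leaf or sheath area rated 3–7 days after inoculation; % control = 100(A−B)/A. Randomized complete block design, three replicates, run in duplicate; Tukey HSD.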

Pyricularia oryzae [4] = experiment: In vivo antifungal activity against Magnaporthe oryzae infected rice seedlings assessed as control of rice blast disease development at 50 ug/ml treated 1 day before spore inoculation measured 3-7 days after inoculation; method in brief: as §2
Meloidogyne incognita [5] = experiment: Nematicidal activity against second juvenile stage (J2) of Meloidogyne incognita (root-knot nematode) assessed as mortality incubated in the dark at 28 degC after 3 days by light microscopy (benficial crop Tomato); settings: 72 h
Method in brief: (§3)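 M. incognita eggs taken from infected tomato roots with hypochlorite and J2s hatched in Baermann funnels at 28 °C. J2s from the first 3 days kept in 0.01% Tween 20 water and used within 24 h. About 100 J2s per well; stock added 1:100 in DMSO or MeOH (≤1%). Plates kept shaking in the dark at 28 °C, scored by microscope at 1, 2 and 3 days. Mortality Abbott-corrected. Two runs, three replicates each.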

Meloidogyne incognita [6] = experiment: Nematicidal activity against second juvenile stage (J2) of Meloidogyne incognita (root-knot nematode) assessed as mortality incubated in the dark at 28 degC after 2 days by light microscopy (benficial crop Tomato); settings: 48 h; method in brief: as §3
Meloidogyne incognita [7] = experiment: Nematicidal activity against second juvenile stage (J2) of Meloidogyne incognita (root-knot nematode) assessed as mortality incubated in the dark at 28 degC after 1 day by light microscopy (benficial crop Tomato); settings: 24 h; method in brief: as §3
Rhizoctonia solani [8] = experiment: In vivo antifungal activity against Rhizoctonia solani infected rice seedlings assessed as control of rice sheath blight disease development at 5 ug/ml treated 1 day before spore inoculation measured 3-7 days after inoculation; method in brief: as §2
Rhizoctonia solani [9] = experiment: In vivo antifungal activity against Rhizoctonia solani infected rice seedlings assessed as control of rice sheath blight disease development at 50 ug/ml treated 1 day before spore inoculation measured 3-7 days after inoculation; method in brief: as §2
Phytophthora infestans [10] = experiment: In vivo antifungal activity against Phytophthora infestans zoospores infected tomato seedlings assessed as control of tomato late blight disease development at 2 ug/ml treated 1 day before spore inoculation measured 3 days after inoculation; method in brief: as §2
Phytophthora infestans [11] = experiment: In vivo antifungal activity against Phytophthora infestans zoospores infected tomato seedlings assessed as control of tomato late blight disease development at 10 ug/ml treated 1 day before spore inoculation measured 3 days after inoculation; method in brief: as §2
Puccinia recondita [12] = experiment: In vivo antifungal activity against Puccinia recondita infected wheat seedlings assessed as reduction in wheat leaf rust disease symptoms development at 2 ug/ml treated 1 day before spore inoculation measured 7 days after inoculation; set-up: scale not given: the % may be the effect or the level left; method in brief: as §2
Puccinia recondita [13] = experiment: In vivo antifungal activity against Puccinia recondita infected wheat seedlings assessed as reduction in wheat leaf rust disease symptoms development at 10 ug/ml treated 1 day before spore inoculation measured 7 days after inoculation; set-up: scale not given: the % may be the effect or the level left; method in brief: as §2

Q: What does the source list for `CCCCCCCCCC[C@@H](O)[C@H]1CC[C@H]([C@H]2CC[C@H]([C@H](O)CCCCCCCCCCCCC3=C[C@H](C)OC3=O)O2)O1` [ISODESAACETYLUVARICIN]?
A: mortality [1]: 100%; LC50 [2]: 0.024 µg/mL

Q: What does the source list for `CN(CC[C@H](N)CC(=O)N[C@H]1CC[C@H](n2ccc(N)nc2=O)O[C@@H]1C(=O)O)C(=N)N` [BLASTADIN S]?
A: Activity (Pyricularia oryzae [3]): 65.5%; Activity (Pyricularia oryzae [4]): 100%

Q: Which LC50 (Meloidogyne incognita [5]) does the source give for `O=C/C=C/c1ccccc1` [CINNAMALDEHYDE] here?
A: 12.2 µg/mL (≈ 92.6 µM)

Q: What about the LC50 (Meloidogyne incognita [6]) of the same compound?
A: 13.9 µg/mL (≈ 105 µM)

Q: What about the LC50 (Meloidogyne incognita [7]) of the same compound?
A: 15.1 µg/mL (≈ 115 µM)

Q: For `CCCCCCCCCC[C@H](O)[C@H]1CC[C@H]([C@H]2CC[C@H]([C@H](O)CCCCCCCCCCC3=C[C@H](C)OC3=O)O2)O1` (relative stereo) [REL-SQUAMOCIN-J], which mortality [1] is on record?
A: 100%

Q: And the LC50 [2]?
A: 0.025 µg/mL

Q: Which results are given for `OCC1=C[C@H](N[C@H]2C[C@H](CO)[C@@H](O[C@@H]3O[C@H](CO)[C@@H](O)[C@H](O)[C@H]3O)[C@H](O)[C@H]2O)[C@H](O)[C@@H](O)[C@@H]1O` [VALIDAMYCIN]?
A: Activity (Rhizoctonia solani [8]): 70%; Activity (Rhizoctonia solani [9]): 100%

Q: Which Activity (Phytophthora infestans [10]) does the source give for `COc1ccc(C(=CC(=O)N2CCOCC2)c2ccc(Cl)cc2)cc1OC` [DIMETHOMORPH] here?
A: 85%

Q: And the Activity (Phytophthora infestans [11])?
A: 100%

Q: Which results are given for `C[Si](Cn1cncn1)(c1ccc(F)cc1)c1ccc(F)cc1` [FLUSILAZOLE]?
A: Activity (Puccinia recondita [12]): 78%; Activity (Puccinia recondita [13]): 100%
